Key:
Bos taurus = species: Bos taurus; experiment: Displacement of [3H]colchicine from bovine brain tubulin at 5 uM after 10 mins
[1] = Cytotoxicity against human melanoma cells after 48 hrs; assay type: functional; conditions: Melanoma cell; for CC50: read-out: LC50 (the source's name)
Summary of the method: (§1)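 NCI 60-cell panel subpanel lines; compounds first screened at a single 10−5 M, then those passing threshold tested in five-concentration assay over 10−9 to 10−4 M (some to 10−3 M), 48 h exposure. Growth relative to untreated control measured as cell protein; GI50, TGI and LC50 derived; some values are means of two experiments.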

[2] = Cytotoxicity against human COLON cells after 48 hrs; assay type: functional; summary of the method: as §1
[3] = Cytotoxicity against human prostate cancer cells after 48 hrs; assay type: functional; conditions: Cancer cell lines
Summary of the method: (§2)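 NCI 60-cell panel (subpanels include leukemia and prostate). […] Percent growth relative to untreated control; some repeats averaged over two experiments.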

[4] = Cytotoxicity against human renal cancer cells after 48 hrs; assay type: functional; conditions: Cancer cell lines; summary of the method: as §1
[5] = Cytotoxicity against human leukemia cells after 48 hrs; assay type: functional; conditions: Leukemia cell; summary of the method: as §2
NSCLC = experiment: Cytotoxicity against human NSCLC cells after 48 hrs; assay type: functional; summary of the method: as §1
[6] = Cytotoxicity against human breast cancer cells after 48 hrs; assay type: functional; conditions: Cancer cell lines; summary of the method: as §1
[7] = Cytotoxicity against human ovarian cancer cells after 48 hrs; assay type: functional; conditions: Cancer cell lines; summary of the method: as §1
[8] = Inhibition of bovine brain tubulin assembly after 20 mins; set-up: species or system Bos taurus
[9] = Cytotoxicity against human CNS cancer cells after 48 hrs; assay type: functional; conditions: Cancer cell lines; summary of the method: as §1

## Cc1nn2c(/C=C3/C(=O)Nc4c3ccc3ccccc43)c(C)nc2s1
Bos taurus
  inhibition: 45%
[1]
  GI50: 0.68 µM
  TGI: 17 µM
  CC50: 70.8 µM
[2]
  GI50: 0.35 µM
  LC50 (concentration giving 50% net cell kill): 49 µM
  TGI: 6.61 µM
[3]
  GI50: 0.38 µM
  LC50 (concentration killing 50% of cells): 15.1 µM
  TGI: 5.13 µM
[4]
  GI50: 0.83 µM
  TGI: 10.5 µM
[4]; read-out: LC50 (the source's name)
  CC50: 56.2 µM
[5]
  GI50: 0.17 µM
  LC50 (concentration killing 50% of cells): 66.1 µM
  TGI: 3.31 µM
NSCLC
  GI50: 0.87 µM
  LC50: 74.1 µM
  TGI: 15.5 µM
[6]
  GI50: 0.3 µM
  LC50: 75.9 µM
  TGI: 6.31 µM
[7]
  GI50: 0.91 µM
  LC50 (concentration killing 50% of starting cells): 56.2 µM
  TGI: 11.8 µM
[8]
  IC50: 16 µM
[9]
  GI50: 0.39 µM
  LC50: 46.8 µM

## COc1ccc2c(c1)C(=Cc1c(OC)nc3sccn13)C(=O)N2C (mixture of isomers)
Bos taurus
  inhibition: 45%
[1]
  GI50: 0.79 µM
  TGI: 72.4 µM
  CC50: 91.2 µM
[2]
  GI50: 0.35 µM
  LC50 (concentration giving 50% net cell kill): 87.1 µM
  TGI: 24 µM
[3]
  GI50: 0.55 µM
[4]
  GI50: 0.71 µM
  TGI: 53.7 µM
[5]
  GI50: 0.16 µM
  LC50 (concentration killing 50% of cells): 79.4 µM
NSCLC
  GI50: 1.02 µM
  TGI: 58.9 µM
[6]
  GI50: 0.49 µM
  TGI: 49 µM
[7]
  GI50: 0.63 µM
  TGI: 31.6 µM
[8]
  IC50: 3.8 µM
[9]
  GI50: 0.38 µM
  TGI: 18.6 µM
